# Test results from ChEMBL document CHEMBL1944519 (Bioorg Med Chem, 2012).
# Biological target: T1, Steryl-sulfatase (Homo sapiens, UniProt P08842)
# T1 sequence (P08842 whole entry): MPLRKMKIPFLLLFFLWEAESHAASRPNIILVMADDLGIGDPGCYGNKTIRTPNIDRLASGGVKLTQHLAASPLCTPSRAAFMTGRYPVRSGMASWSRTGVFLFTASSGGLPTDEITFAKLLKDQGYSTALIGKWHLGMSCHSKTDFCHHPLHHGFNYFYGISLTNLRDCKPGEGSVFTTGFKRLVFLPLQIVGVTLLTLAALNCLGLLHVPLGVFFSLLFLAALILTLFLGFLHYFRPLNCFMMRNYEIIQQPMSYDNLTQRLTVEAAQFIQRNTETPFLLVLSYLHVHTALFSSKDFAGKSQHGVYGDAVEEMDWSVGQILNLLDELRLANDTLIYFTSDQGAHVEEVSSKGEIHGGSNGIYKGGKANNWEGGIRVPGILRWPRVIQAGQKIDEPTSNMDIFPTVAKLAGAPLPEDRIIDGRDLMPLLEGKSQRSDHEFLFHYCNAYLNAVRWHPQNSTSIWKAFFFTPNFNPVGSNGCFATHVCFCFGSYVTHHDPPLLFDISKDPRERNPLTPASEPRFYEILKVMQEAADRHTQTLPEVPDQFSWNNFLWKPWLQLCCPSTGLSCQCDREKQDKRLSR
# Test: Inhibition of steroid sulfatase using 4-methylumbelliferyl sulfate as substrate after 10 mins by spectrofluorimeter plate reader
# Summary of the method: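 Human placental STS, purified, used at 10 nM final with 200 μM 4-MUS (Km level). Assay buffer 0.1 M Tris-HCl pH 7.0, 0.01% Triton X-100, 5% DMSO, 25 °C. Inhibitor dilutions in DMSO/Tris (1:1), enzyme added last. 4-MU release read by fluorescence (ex 360, em 460) over 10 min, in triplicate. IC50 from percent activity vs log[I], fitted with a slope-factor equation plus background term.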
row,Compound,IC50 [nM]
1,C[C@]12CC[C@@H]3c4ccc(O)cc4CC[C@H]3[C@@H]1CC[C@@]2(O)Cc1ccc2ccccc2c1,120
2,COc1cccc(S(=O)(=O)N[C@H]2CC[C@H]3[C@@H]4CCc5cc(O)ccc5[C@H]4CC[C@]23C)c1,193
3,CCCc1ccc(S(=O)(=O)N[C@H]2CC[C@H]3[C@@H]4CCc5cc(O)ccc5[C@H]4CC[C@]23C)cc1,44
4,C[C@]12CC[C@@H]3c4ccc(O)cc4CC[C@H]3[C@@H]1CC[C@@H]2NS(=O)(=O)c1ccc2ccccc2c1,20
5,Cc1ccc(S(=O)(=O)N[C@H]2CC[C@H]3[C@@H]4CCc5cc(O)ccc5[C@H]4CC[C@]23C)cc1,207
6,C[C@]12CC[C@@H]3c4ccc(O)cc4CC[C@H]3[C@@H]1CC[C@@H]2NS(=O)(=O)c1cccc(C#N)c1,137
7,C[C@]12CC[C@@H]3c4ccc(O)cc4CC[C@H]3[C@@H]1CC[C@@]2(O)Cc1cccc(C(F)(F)F)c1,126
8,C[C@]12CC[C@@H]3c4ccc(O)cc4CC[C@H]3[C@@H]1CC[C@@H]2NC(=O)c1cccc(C(F)(F)F)c1,749
9,C[C@]12CC[C@@H]3c4ccc(O)cc4CC[C@H]3[C@@H]1CC[C@@H]2NS(=O)(=O)c1cccc(F)c1,112
10,C[C@]12CC[C@@H]3c4ccc(O)cc4CC[C@H]3[C@@H]1CC[C@@H]2NS(=O)(=O)c1cccc(OC(F)(F)F)c1,74
11,C[C@]12CC[C@@H]3c4ccc(O)cc4CC[C@H]3[C@@H]1CC[C@@H]2NS(=O)(=O)Cc1ccccc1,364
12,Cc1ccc(S(=O)(=O)O[C@H]2CC[C@H]3[C@@H]4CCc5cc(O)ccc5[C@H]4CC[C@]23C)cc1,293
13,Cc1ccc(S(=O)(=O)N[C@@H]2CC[C@H]3[C@@H]4CCc5cc(O)ccc5[C@H]4CC[C@]23C)cc1,341
14,Cc1cccc(S(=O)(=O)N[C@H]2CC[C@H]3[C@@H]4CCc5cc(O)ccc5[C@H]4CC[C@]23C)c1,65
15,C[C@]12CC[C@@H]3c4ccc(O)cc4CC[C@H]3[C@@H]1CC[C@@H]2NS(=O)(=O)c1ccccc1,343
16,C[C@]12CC[C@@H]3c4ccc(O)cc4CC[C@H]3[C@@H]1CC[C@@H]2NS(=O)(=O)c1ccc(Cl)cc1,271
17,C[C@]12CC[C@@H]3c4ccc(O)cc4CC[C@H]3[C@@H]1CC[C@@H]2NS(=O)(=O)c1ccc(F)cc1,479

# Second part, the compound after the results:
row,IC50 [nM],Compound
1,51,CCCCCc1ccc(S(=O)(=O)N[C@H]2CC[C@H]3[C@@H]4CCc5cc(O)ccc5[C@H]4CC[C@]23C)cc1
2,261,Cc1ccc(CS(=O)(=O)N[C@H]2CC[C@H]3[C@@H]4CCc5cc(O)ccc5[C@H]4CC[C@]23C)cc1
3,25,C[C@]12CC[C@@H]3c4ccc(O)cc4CC[C@H]3[C@@H]1CC[C@@H]2NS(=O)(=O)c1cccc(Br)c1
4,9,C[C@]12CC[C@@H]3c4ccc(O)cc4CC[C@H]3[C@@H]1CC[C@@H]2NS(=O)(=O)c1ccc(-c2ccccc2)cc1
5,90,C[C@]12CC[C@@H]3c4ccc(O)cc4CC[C@H]3[C@@H]1CC[C@@H]2NS(=O)(=O)c1cccc([N+](=O)[O-])c1
6,190,C[C@]12CC[C@@H]3c4ccc(O)cc4CC[C@H]3[C@@H]1CC[C@@H]2NS(=O)(=O)c1ccc(Br)cc1
7,26,CCCCc1ccc(S(=O)(=O)N[C@H]2CC[C@H]3[C@@H]4CCc5cc(O)ccc5[C@H]4CC[C@]23C)cc1
8,35,C[C@]12CC[C@@H]3c4ccc(O)cc4CC[C@H]3[C@@H]1CC[C@@]2(O)Cc1ccc(-c2ccccc2)cc1
9,39,C[C@]12CC[C@@H]3c4ccc(O)cc4CC[C@H]3[C@@H]1CC[C@@H]2NS(=O)(=O)c1ccc(Oc2ccccc2)cc1
10,23,C[C@]12CC[C@@H]3c4ccc(O)cc4CC[C@H]3[C@@H]1CC[C@@H]2NS(=O)(=O)c1cccc(C(F)(F)F)c1
11,18,CC(C)(C)c1ccc(S(=O)(=O)N[C@H]2CC[C@H]3[C@@H]4CCc5cc(O)ccc5[C@H]4CC[C@]23C)cc1
12,67,C[C@]12CC[C@@H]3c4ccc(O)cc4CC[C@H]3[C@@H]1CC[C@@H]2NS(=O)(=O)c1cccc(Cl)c1
13,493,C[C@]12CC[C@@H]3c4ccc(O)cc4CC[C@H]3[C@@H]1CC[C@@H]2NS(=O)(=O)c1ccccc1Br
14,62,CC(C)c1ccc(S(=O)(=O)N[C@H]2CC[C@H]3[C@@H]4CCc5cc(O)ccc5[C@H]4CC[C@]23C)cc1
15,73,C[C@]12CC[C@@H]3c4ccc(O)cc4CC[C@H]3[C@@H]1CC[C@@H]2NS(=O)(=O)c1ccc(C(F)(F)F)cc1

# Biological target: T1, Steryl-sulfatase
# Test: Mixed type inhibition of steroid sulfatase using 4-methylumbelliferyl sulfate as substrate by Lineweaver-Burk plot analysis
# Summary of the method: (§1)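 Kinetics used purified human placental STS at 10 nM final, 25 °C. Inhibitor was fixed at 75, 50 or 25 nM final (plus an inhibitor-free control) against 4-MUS from 83.3 to 500 μM final, in 0.1 M Tris-HCl pH 7.0. Initial rates (RFU/s) were measured by fluorescence in triplicate and plotted as Lineweaver–Burk. Slopes and intercepts were replotted with mixed-type equations to give Ki and αKi.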
row,Ki [nM],Compound
1,23,C[C@]12CC[C@@H]3c4ccc(O)cc4CC[C@H]3[C@@H]1CC[C@@H]2NS(=O)(=O)c1cccc(Br)c1

# Biological target: T1, Steryl-sulfatase
# Test: Inhibition of steroid sulfatase using 4-methylumbelliferyl sulfate as substrate by Lineweaver-Burk plot analysis
# Summary of the method: as §1
row,Ki [nM],Compound
1,23,C[C@]12CC[C@@H]3c4ccc(O)cc4CC[C@H]3[C@@H]1CC[C@@H]2NS(=O)(=O)c1cccc(Br)c1

# Biological target: T2, Steryl-sulfatase (Homo sapiens) (UniProt P08842)
# T2 sequence (whole entry): T1 sequence (P08842 whole entry)
# Test: Ratio of 17beta-3'-trifluoromethylbenzylest radiol IC50 to compound IC50 for steroid sulfatase
row,Ratio IC50,Compound
1,6,C[C@]12CC[C@@H]3c4ccc(O)cc4CC[C@H]3[C@@H]1CC[C@@H]2NS(=O)(=O)c1cccc(C(F)(F)F)c1
